aDG glyco up – alpha-DG glycosylation activation. Pro5-aDG cells, alpha-DG glycosylation AlphaScreen (IIH6); 0% Pro5, 100% B10-LARGE cell signal. activation, % at 10 µM. 360,000 compounds, 0.22% hits;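 active = activation of at least 8% versus controls, or a plate z-score of at least 8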;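 also: Pro5 are CHO cells carrying HIG-tagged alpha-DG that lacks glycosylation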
MPTP block – permeability transition pore inhibition | 360,000 compounds, 1.4% hits | inhibition, % at 10 µM | AID 602449 | isolated mouse mitochondria, Ca2+ swelling absorbance, 30 min;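 active = inhibition of 50% or more, scaled per plate between neutral and stimulator controls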;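 also: 0% = DMSO wells given calcium and 100% = 1 mM EGTA wells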
ADAM17 inh – inhibitors of human ADAM17; P78536; recombinant ADAM17, EDANS/DABCYL FRET peptide cleavage; inhibition, % at 6.95 µM; 370,000 compounds, 0.83% hits;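 active = inhibition above the mean of compounds lying between control limits plus 3 SD, set per campaign, cut at about 8.5% in these data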;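 also: 0% = DMSO-only wells as the low control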
Target sequence (P78536 215-824 limits assumed): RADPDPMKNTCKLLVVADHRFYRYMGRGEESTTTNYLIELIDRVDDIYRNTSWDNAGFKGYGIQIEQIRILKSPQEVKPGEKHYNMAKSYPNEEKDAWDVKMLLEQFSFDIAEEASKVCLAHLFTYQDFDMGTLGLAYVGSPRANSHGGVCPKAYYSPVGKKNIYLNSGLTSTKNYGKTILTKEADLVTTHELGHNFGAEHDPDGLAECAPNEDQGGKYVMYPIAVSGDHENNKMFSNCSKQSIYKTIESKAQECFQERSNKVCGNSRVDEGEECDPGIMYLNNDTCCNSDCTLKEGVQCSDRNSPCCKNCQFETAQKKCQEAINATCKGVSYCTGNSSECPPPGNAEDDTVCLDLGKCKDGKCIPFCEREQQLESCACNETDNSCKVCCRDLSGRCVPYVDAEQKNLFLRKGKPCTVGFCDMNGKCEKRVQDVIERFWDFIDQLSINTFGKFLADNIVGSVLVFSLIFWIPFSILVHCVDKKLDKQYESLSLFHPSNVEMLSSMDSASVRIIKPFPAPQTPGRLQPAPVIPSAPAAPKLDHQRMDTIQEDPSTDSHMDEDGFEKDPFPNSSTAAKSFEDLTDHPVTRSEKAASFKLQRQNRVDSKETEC
V-ATPase pH – alters yeast V-ATPase proton transport | 350,000 compounds, 0.37% hits | AID 504577 | response, % at 10 µM | S. cerevisiae, pHLuorin cytosolic pH fluorescence; in the data active = response mostly above about 7.3%, no sharp cut-off; inactive = mostly below about 5.4%; also: actives read high
Hep lipid drop – hepatic lipid droplet formation modulation; 240,000 compounds, 0.4% hits; inhibition, % at 6.5 µM; AML12 mouse hepatocytes, oleate lipid droplets, BODIPY imaging; AID 1656;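 active = lipid droplet intensity inhibited by at least 50%, with more than 500 cells counted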
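Assay system: AML12 hepatocytes (mouse) / Also added: 100 µM oleic acid challenge / Times: overnight treatment with compound plus oleate / Detection: high-content imaging of BODIPY-stained droplets and DAPI nuclei / Evaluation: % inhibition of lipid droplet signal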
ADAM10 inh – inhibitors of human ADAM10; recombinant ADAM10, EDANS/DABCYL FRET peptide cleavage, 3 h; inhibition, % at 7 µM; 370,000 compounds, 0.62% hits;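 active = inhibition above a per-campaign cutoff equal to the mean of compounds falling between control-based bounds plus 3 SD, cut at about 20% in these data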;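 also: 0% = DMSO wells while the 100% control is not disclosed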
Hep lipid conf – hepatic lipid droplet formation inhibition, confirmed; shares compounds with Hep lipid drop; AML12 mouse hepatocytes, BODIPY lipid droplet imaging; droplets induced with 100 µM oleic acid; inhibition, % at 5.2 µM; 870 compounds, 65% hits;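 active = inhibition of lipid droplet metric at least 50%, with more than 300 cells in each of four replicates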;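 also: plate controls were DMSO with oleic acid for no effect and 5 µM Triacsin-C for full effect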
AML12 tox img – counter-screen for cytotoxicity in AML12 mouse hepatocytes; shares compounds with Hep lipid drop; DAPI nuclear morphology cytotoxicity imaging; hits give high values; cells fed 100 µM oleate overnight; z-score at 5 µM; 870 compounds, 3% hits; AID 463200; in the data active = z-score above about 6.3;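 also: compound exposure lasted overnight at 37 °C before fixation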
AML12 tox conf – confirmation of cytotoxicity in AML12 mouse hepatocytes; AML12 mouse hepatocyte viability, ATP luminescence; cells loaded with 100 µM oleic acid; AID 463219; 530 tested, under 10 active; shares compounds with Hep lipid drop; cytotoxicity, % at 50 µM;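 active = cytotoxicity above 50% in each of four replicates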;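 also: compound exposure lasted overnight at 37 °C before the ATP read; 0% = DMSO-treated cells and 100% = wells with no cells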
The depositor's hits bear a star. Sampled rows, rich in hits. Any-hit rate of the full collection: about 3.1%.

O=C(CSc1nnc(-c2cnccn2)n1-c1ccccc1)c1ccc(F)cc1 was read as ADAM17 inh 0 and ADAM10 inh -2.
For CC(C)(C)c1cc(Br)c(O)c(N=Nc2ccc(S(=O)(=O)N3CCOCC3)cc2)c1 the results were aDG glyco up 0, MPTP block 3, ADAM17 inh -2, V-ATPase pH -2, Hep lipid drop 56*, ADAM10 inh -3, Hep lipid conf 102*, AML12 tox img -0.35 and AML12 tox conf 18.
`CC(Oc1ccc(F)cc1)C(=O)Nc1cccc(S(=O)(=O)N(C)c2ccccc2)c1` (stereo unspecified) gave aDG glyco up 1, MPTP block 1, ADAM17 inh 4, V-ATPase pH -2 and ADAM10 inh 3.
`CCCC1(c2ccccc2)NC(=O)N(CC(=O)Nc2cc(C)ccc2OC)C1=O` (stereo unspecified) gave aDG glyco up 0, MPTP block -1, ADAM17 inh -2, V-ATPase pH -2, Hep lipid drop 56*, ADAM10 inh -2, Hep lipid conf 87*, AML12 tox img -0.48 and AML12 tox conf 13.
Screening Cc1ccccc1OCc1nnc(SCC(=O)Nc2ccc3c(c2)oc2ccccc23)n1C returned aDG glyco up 0, MPTP block 2, ADAM17 inh -4, V-ATPase pH -1, Hep lipid drop 93*, ADAM10 inh -9, Hep lipid conf 40 and AML12 tox img 0.56.
Screening CCCCCCNC(=O)c1cn(CC)c2cc(N3CCN(C)CC3)c(F)cc2c1=O returned aDG glyco up 1, MPTP block 1, ADAM17 inh -40, V-ATPase pH 0, Hep lipid drop 53*, ADAM10 inh -101, Hep lipid conf 27 and AML12 tox img 0.62.
`CCOC(=O)C1CCN(S(=O)(=O)c2ccc3c(c2)NC(=O)C(C)C(=O)N3)CC1` (stereo unspecified) gave aDG glyco up 0, MPTP block -1, ADAM17 inh -2, V-ATPase pH -3, Hep lipid drop 63*, ADAM10 inh -17, Hep lipid conf 87*, AML12 tox img -0.68 and AML12 tox conf 8.
For COc1ccc(Cn2ccc3ccc(-c4ccc5ccn(C(=O)C6CCC6)c5c4)cc32)cc1 the results were ADAM17 inh -13 and ADAM10 inh -46.
COc1ccc(C(=O)OC(C)C(=O)Nc2cc(C(F)(F)F)ccc2Cl)c(OC)c1OC (stereo unspecified) was read as aDG glyco up 1, MPTP block 6, ADAM17 inh 7, V-ATPase pH -2, Hep lipid drop 80*, ADAM10 inh 19, Hep lipid conf 107*, AML12 tox img -0.28 and AML12 tox conf 0.
`COc1ccc(C)cc1NC(=O)CCC(=O)Nc1ccc2nc(N3CCN(C)CC3)cc(C)c2c1` gave Hep lipid drop 105*, Hep lipid conf 104*, AML12 tox img 0.15 and AML12 tox conf -5.
Cc1cccc(NC(=O)C2CCN(c3ncccn3)CC2)c1C was read as ADAM17 inh -6 and ADAM10 inh -19.
Cc1cc(C)n(-c2nc3sc4c(c3c(=O)[nH]2)CCCC4)n1 was read as Hep lipid drop 1.
Screening Cc1ccc(-n2ncc(C(=O)Nc3cc(Cl)ccc3C)c2C2CCNCC2)cc1C returned aDG glyco up 0, MPTP block -3, ADAM17 inh -3, V-ATPase pH 32*, Hep lipid drop 1 and ADAM10 inh 0.
For COC(=O)Cn1c(O)c(N=NC(=O)CNC(=O)COc2cccc(C)c2)c2ccccc21 the results were aDG glyco up 0, MPTP block 0, ADAM17 inh -2, V-ATPase pH -1, Hep lipid drop 68*, ADAM10 inh -5, Hep lipid conf 25 and AML12 tox img -1.1.
`COc1cc(C=NNC(=O)CN2CCN(Cc3ccc(C)cc3)CC2)cc(OC)c1O` gave ADAM17 inh -26 and ADAM10 inh -95.
For Cc1ccccc1N1CCN(C(=S)c2ccc(-c3ccc([N+](=O)[O-])cc3)o2)CC1 the results were aDG glyco up 0, MPTP block 3, ADAM17 inh -1, V-ATPase pH 2, Hep lipid drop 86*, ADAM10 inh -6, Hep lipid conf 69* and AML12 tox img -0.28.
For CCOc1cc([C@@H]2C[C@H]3CN(c4ccccc4)C(=O)[C@]34CCCN24)ccc1OC the results were aDG glyco up 0, MPTP block -1, ADAM17 inh -6, V-ATPase pH 2, Hep lipid drop 80*, ADAM10 inh -3, Hep lipid conf 97*, AML12 tox img 0.57 and AML12 tox conf 19.
`COc1ccc(-c2csc(NC(=O)c3ccc(OCC(=O)N4CCOCC4)c(OC)c3)n2)cc1OC` gave aDG glyco up -1, MPTP block 2, ADAM17 inh 1, V-ATPase pH 1, Hep lipid drop 71*, ADAM10 inh 3, Hep lipid conf 96*, AML12 tox img 0.43 and AML12 tox conf 25.
COc1ccc(C(C(=O)NC2CCCC2)N(CCC(C)C)C(=O)CCC(=O)Nc2cc(C)on2)cc1 (stereo unspecified) was read as aDG glyco up 0, MPTP block -1, ADAM17 inh 2, V-ATPase pH 3, Hep lipid drop 62*, ADAM10 inh 10, Hep lipid conf 81*, AML12 tox img -0.13 and AML12 tox conf 5.
`CC(C)Oc1ccc(C(=O)OC(C)C(=O)NC2CCCCC2C)cc1` (stereo unspecified) gave aDG glyco up 0, MPTP block 0, ADAM17 inh -1, V-ATPase pH 0, Hep lipid drop 52*, ADAM10 inh 5, Hep lipid conf 102*, AML12 tox img 0.7 and AML12 tox conf 12.
For O=C(O)c1ccccc1NC(=S)NC(=O)c1sc2ccccc2c1Cl the results were aDG glyco up 0, MPTP block -6, ADAM17 inh -35, V-ATPase pH -4, Hep lipid drop 3 and ADAM10 inh -94.
`CCn1c(SCC(=O)Nc2ccccc2-c2ccccc2)nnc1-c1cnccn1` gave ADAM17 inh 0 and ADAM10 inh 5.
For COC(=O)C1CN(CCc2ccccc2)CCS(=O)(=O)N1Cc1ccc(OC)cc1 (stereo unspecified) the results were ADAM17 inh -4 and ADAM10 inh -3.

Compound activity (PubChem BioAssay)
